How the values were obtained:
Cynomolgus monkey [1] = assay: In vivo inhibition of 11beta-HSD1 in non-fasting diet-induced obese cynomolgus monkey assessed as decrease in corticosterone excursion in plasma pretreated via oral gavage for 30 mins followed by DHC administration measured up to 60 mins by enzyme immunosorbent assay; assay type: functional; settings: Macaca fascicularis
Procedure, shortened: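 Cynomolgus monkeys given test compound at a predetermined time before the experiment, chosen from its pharmacokinetics. Substrate DHC (rodent substrate, used in place of cortisone) given afterwards. Blood sampled at various times. Design otherwise similar to the mouse DHC challenge.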

Cynomolgus monkey [2] = assay: Toxicity in cynomolgus monkey assessed as HPA axis activation by measuring increase in DHEA level at 10 mg/kg for 7 days; assay type: organism-based, Macaca fascicularis; settings: in vivo, 168 h
Cynomolgus monkey [3] = assay: Toxicity in cynomolgus monkey assessed as HPA axis activation by measuring increase in DHEAS level at 10 mg/kg for 7 days; assay type: organism-based, Macaca fascicularis; settings: in vivo, 168 h
Cynomolgus monkey [4] = assay: Toxicity in cynomolgus monkey assessed as HPA axis activation by measuring increase in cortisol level at 10 mg/kg for 7 days; assay type: organism-based, Macaca fascicularis; settings: in vivo, 168 h
[5] = Metabolic stability in human liver microsomes assessed as UGT-mediated glucuronidation of compound by measuring half life in presence of UDPGA; assay type: ADME
Procedure, shortened: (§1)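 Liver microsomal glucuronidation incubations in the presence of UDPGA; parent half-life determined.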

[6] = Metabolic stability in mouse liver microsomes assessed as UGT-mediated glucuronidation of compound by measuring half life in presence of UDPGA; assay type: ADME; procedure, shortened: as §1
[7] = (§2) Metabolic stability in human liver microsomes assessed as parent compound remaining after 10 mins; assay type: ADME, microsome; settings: liver microsomes, read-out: Stability
Procedure, shortened: (§3)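 Parent compound remaining after a 10 min incubation with human, mouse or rat liver microsomes.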

[8] = (§4) Metabolic stability in mouse liver microsomes assessed as parent compound remaining after 10 mins; assay type: ADME, microsome; settings: liver microsomes, read-out: Stability; procedure, shortened: as §3
[9] = (§5) Metabolic stability in rat liver microsomes assessed as parent compound remaining after 10 mins; assay type: ADME, microsome; settings: liver microsomes, read-out: Stability; procedure, shortened: as §3
[10] = target: T1, Nuclear receptor subfamily 1 group I member 2 (Homo sapiens, UniProt O75469); assay: Activation of PXR (unknown origin); assay type: ADME
T1 sequence (O75469 whole entry): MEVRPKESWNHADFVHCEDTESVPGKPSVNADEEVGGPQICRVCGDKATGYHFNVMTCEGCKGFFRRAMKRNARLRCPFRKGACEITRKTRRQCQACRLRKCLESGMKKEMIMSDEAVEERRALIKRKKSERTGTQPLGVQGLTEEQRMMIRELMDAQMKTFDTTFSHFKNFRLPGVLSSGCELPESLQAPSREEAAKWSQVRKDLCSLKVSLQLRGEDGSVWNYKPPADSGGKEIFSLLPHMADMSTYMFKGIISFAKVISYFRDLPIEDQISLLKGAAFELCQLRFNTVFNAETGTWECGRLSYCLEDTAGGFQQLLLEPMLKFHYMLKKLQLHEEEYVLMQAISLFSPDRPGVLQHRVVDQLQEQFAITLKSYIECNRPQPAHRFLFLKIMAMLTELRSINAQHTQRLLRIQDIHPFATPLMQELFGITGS
Procedure, shortened: (§6)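 PXR transactivation assay; EC50 and maximal activation (Ymax, % of control) reported.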

[11] = target: 11-beta-hydroxysteroid dehydrogenase 1 (Mus musculus, UniProt P50172)
PXR = PXR (Homo sapiens, UniProt O75469); assay: Activation of PXR (unknown origin) relative to control; assay type: ADME; procedure, shortened: as §6
Liver [12] = assay: as §5; assay type: ADME, microsome; settings: microsomes, 10 min; procedure, shortened: as §3
[13] = Inhibition of cynomolgus monkey 11beta-HSD1; design: species or system Macaca fascicularis
Liver [14] = assay: as §2; assay type: ADME, microsome; settings: microsomes, 10 min; procedure, shortened: as §3
Liver [15] = assay: as §4; assay type: ADME, microsome; settings: microsomes, 10 min; procedure, shortened: as §3
Mus musculus = assay: In vivo inhibition of 11beta-HSD1 in po dosed non-fasting diet-induced obese mouse assessed as decrease in corticosterone excursion in plasma pretreated for 60 mins followed by DHC administration measured up to 120 mins by enzyme immunosorbent assay; assay type: functional
Procedure, shortened: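 Nonfasting diet-induced obese male mice, groups of n = 6 matched for body weight; tail bleed at −60 min, then oral vehicle (0.5% Methocel, 0.1% Tween 80 in water) or drug. At 60 min, bleed and oral DHC 10 mg/kg. Bleeds at 30, 60 and 120 min post-DHC. Plasma corticosterone measured by enzyme immunosorbent assay; drug levels in terminal bleed.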

Chain of 11-beta-hydroxysteroid dehydrogenase 1 (P50172 whole entry): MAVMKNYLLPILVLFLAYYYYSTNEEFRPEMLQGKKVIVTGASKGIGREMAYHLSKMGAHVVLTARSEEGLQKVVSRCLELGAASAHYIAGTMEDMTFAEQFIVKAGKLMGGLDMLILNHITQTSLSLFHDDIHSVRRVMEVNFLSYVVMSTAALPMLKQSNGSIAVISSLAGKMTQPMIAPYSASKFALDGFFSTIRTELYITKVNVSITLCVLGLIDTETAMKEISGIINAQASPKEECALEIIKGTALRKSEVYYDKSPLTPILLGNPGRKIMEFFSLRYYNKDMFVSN

Row | SMILES | remaining at 10 min [7] | remaining at 10 min [8] | remaining at 10 min [9] | also measured
1 | O=C(O)CC1(c2ccc(F)cc2)C2CC3CC(C2)CC1C3 (stereo unspecified) |  |  |  | ED50 (Cynomolgus monkey [1]): 0.3 mg/kg; Activity (Cynomolgus monkey [2]): Toxic; Activity (Cynomolgus monkey [3]): Toxic; Activity (Cynomolgus monkey [4]): Toxic
2 | Fc1ccc(C2(Cc3nnn[nH]3)C3CC4CC(C3)CC2C4)cc1 (stereo unspecified) |  |  |  | half-life [5]: > 2 h; half-life [6]: > 1 h
3 | N#CC12CC3CC(C1)C(CC(=O)N1CC(O)C1)(c1ccc(F)cc1)C(C3)C2 (stereo unspecified) | 62% | 42% | 46% | EC50 [10]: > 50 µM
4 | O=C(CC1(c2ccc(F)cc2)C2CC3CC(C2)CC1C3)N1CC[C@@H]1CO (stereo partly specified) |  |  |  | IC50 [11]: 0.012 µM
5 | O=C(CC1(c2ccc(F)cc2)C2CC3CC(C2)CC1C3)N1CC(O)C1 (stereo unspecified) |  |  |  | EC50 [10]: 6.7 µM; Emax (PXR): 37%
6 | NC(=O)C12CC3CC(C1)C(CC(=O)N1CC(O)C1)(c1ccc(F)cc1)C(C3)C2 (stereo unspecified) | 82 to 100% | 73 to 77% | 62 to 79% | EC50 [10]: > 50 µM
7 | O=C(CC1(c2ccc(F)cc2)C2CC3CC(C2)CC1C3)N1CC[C@H]1CO (stereo partly specified) |  |  |  | IC50 [11]: 1.85 µM
8 | NC(=O)CC1(c2ccc(F)cc2)C2CC3CC(C2)CC1C3 (stereo unspecified) |  |  |  | half-life [5]: > 2 h; half-life [6]: > 2 h
9 | COC12CC3CC(C1)C(CC(=O)N1CC(O)C1)(c1ccc(F)cc1)C(C3)C2 (stereo unspecified) | 27 to 72% | 17 to 55% | 6 to 14% | EC50 [10]: > 50 µM
10 | O=C(CC1(c2ccc(F)cc2)C2CC3CC1CC(F)(C3)C2)N1CC(O)C1 (stereo unspecified) | 38 to 69% | 13 to 38% | 5 to 9% | EC50 [10]: > 25 µM
11 | O=C(CC1(c2ccc(F)cc2)C2CC3CC1CC(O)(C3)C2)N1CC(O)C1 (stereo unspecified) | 100% | 80 to 100% | 82 to 85% | EC50 [10]: > 50 µM
12 | CC1(O)C2CC3CC(C2)C(CC(=O)N2CC(O)C2)(c2ccc(F)cc2)C1C3 (racemic) | 41% | 17% | 23% | EC50 [10]: > 50 µM
13 | CC1(O)C2CC3CC1CC(C2)C3(CC(=O)N1CC(O)C1)c1ccc(F)cc1 (racemic) | 84% | 66% | 47% | 
14 | O=C(CC1(c2ccc(F)cc2)C2CC3CC(C2)CC1(O)C3)N1CC(O)C1 (racemic) | 25% | 11% | 2% | EC50 [10]: > 50 µM
15 | O=C(CC1(c2ccccc2)C2CC3CC1CC(C2)C3O)N1CC(O)C1 (racemic) [BMS-816336] | 88% | 82% |  | IC50 [11]: 0.068 µM; Stability (Liver [12]): 72%
16 | O=C(CC1(c2ccc(F)cc2)C2CC3CC1CC(C2)C3O)N1CC(O)C1 (single isomer, unassigned; enantiomer 2) |  |  |  | IC50 [13]: 0.0069 µM; Stability (Liver [14]): 90%; Stability (Liver [15]): 82%; Stability (Liver [12]): 75%
17 | O=C(CC1(c2ccc(F)cc2)C2CC3CC1CC(C2)C3O)N1CC(O)C1 (stereo in doubt) |  |  |  | IC50 [11]: 0.15 µM; IC50 [13]: 0.0248 µM; Stability (Liver [14]): 85%; Stability (Liver [15]): 78%; Stability (Liver [12]): 58%
18 | O=C(CC1(c2ccccc2)C2CC3CC1CC(C2)C3O)N1CC(O)C1 (stereo in doubt; form 1) |  |  |  | IC50 [13]: 0.016 µM; Stability (Liver [14]): 89%; Stability (Liver [15]): 65%; Stability (Liver [12]): 36%
19 | O=C(CC1(c2ccccc2)C2CC3CC1CC(C2)C3O)N1CC(O)C1 (stereo in doubt; form 2) |  |  |  | inhibition (Mus musculus): Dose-dependent effect

Now from value to molecule, other results behind:

Row | remaining at 10 min [7] | remaining at 10 min [8] | remaining at 10 min [9] | SMILES | also measured
20 | 84% | 54% | 22% | Cc1cccc(C2(CC(=O)N3CC(O)C3)C3CC4CC2CC(C3)C4O)c1 (racemic) | 
21 | 100% | 99% | 92% | NC(=O)C1C2CC3CC1CC(C2)C3(CC(=O)N1CC(O)C1)c1ccc(F)cc1 (racemic) | 
22 | 86% | 58% | 92% | O=C(CC1(c2cccnc2)C2CC3CC1CC(C2)C3O)N1CC(O)C1 (racemic) | 
23 | 100% | 24% | 14% | O=C(CC1(C2CCCCC2)C2CC3CC1CC(C2)C3O)N1CC(O)C1 (racemic) | 
24 | 95% | 92% |  | O=C(CC1(c2ccc(F)cc2)C2CC3CC1CC(C2)C3O)N1CC(O)C1 (racemic) | IC50 [11]: 0.043 µM; Stability (Liver [12]): 88%; EC50 [10]: > 50 µM; Emax (PXR): 4%
25 | 57% | 71% | 0% | O=C(CC1(c2ccc(C(F)(F)F)cc2)C2CC3CC1CC(C2)C3O)N1CC(O)C1 (racemic) | 
26 | 92% | 94% | 100% | O=C(CC1(c2ccncc2)C2CC3CC1CC(C2)C3O)N1CC(O)C1 (racemic) | 
27 | 75% | 72% | 26% | Cc1ccc(C2(CC(=O)N3CC(O)C3)C3CC4CC2CC(C3)C4O)cc1 (racemic) | 
28 | 53% | 47% | 27% | N#CC1C2CC3CC1CC(C2)C3(CC(=O)N1CC(O)C1)c1ccc(F)cc1 (racemic) | 
29 | 81% | 73% | 58% | O=C(CC1(c2ccc(Cl)cc2)C2CC3CC1CC(C2)C3O)N1CC(O)C1 (racemic) | 
30 | 100% | 93% | 90% | O=C(CC1(c2ccccn2)C2CC3CC1CC(C2)C3O)N1CC(O)C1 (racemic) | 
31 | 62% | 77% | 25% | Cc1ccccc1C1(CC(=O)N2CC(O)C2)C2CC3CC1CC(C2)C3O (racemic) | 
32 | 100% | 100% | 98% | CS(=O)(=O)c1ccc(C2(CC(=O)N3CC(O)C3)C3CC4CC2CC(C3)C4O)cc1 (racemic) | 
33 | 85% | 66% | 37% | O=C(CC1(c2cccc(Cl)c2)C2CC3CC1CC(C2)C3O)N1CC(O)C1 (racemic) | 
34 | 63% | 33% | 3% | O=C(CC1(Cc2ccccc2)C2CC3CC1CC(C2)C3O)N1CC(O)C1 (racemic) | 
35 | 28% | 42% | 53% | O=C(CC1(c2ccc(-c3ccncc3)cc2)C2CC3CC1CC(C2)C3O)N1CC(O)C1 (racemic) | 
36 | 98% | 71% | 70% | COc1ccc(C2(CC(=O)N3CC(O)C3)C3CC4CC2CC(C3)C4O)cc1 (racemic) | 
37 | 39% | 10% | 5% | O=C(CC1(c2ccc(-c3ccc(F)cc3)cc2)C2CC3CC1CC(C2)C3O)N1CC(O)C1 (racemic) | 
38 | 100% | 87% | 95% | N#Cc1ccc(C2(CC(=O)N3CC(O)C3)C3CC4CC2CC(C3)C4O)cc1 (racemic) | 

From ChEMBL document CHEMBL4014336 (J Med Chem, 2017)
